Assay results gathered from unrelated publications.
Each line is one published result; the experiments were not run side by side.
PTGS1: Prostaglandin G/H synthase 1 (PTGS1, Ovis aries, UniProt P05979)
Organic anion transporter 3: Organic anion transporter 3 (Mus musculus, UniProt O88909)

SMILES	target	read-out	mode	technique	notes	quantity	value
N=c1c[n+](N2CCOCC2)[n-]o1	NAD-dependent protein deacetylase sirtuin-3, mitochondrial (SIRT3, Homo sapiens, UniProt Q9NTG7)	enzyme activity	inhibitor	–	–	IC50	35 µM
COc1ccc(-n2c(-c3ccccc3)csc2=NN=Cc2c(C)ccc(C(C)C)c2O)cc1	PTGS1	enzyme activity	inhibitor	absorbance	–	IC50	14.3 µM
CC(=O)N[C@H]1C(O)O[C@H](CO)[C@@H](O[C@@H]2O[C@H](CO)[C@H](O)[C@H](O)[C@H]2O)[C@@H]1O (stereo partly shown)	Galectin-7 (LGALS7, Homo sapiens, UniProt P47929)	binding	–	ITC	–	Kd	225 µM
CC1(CN)CCN(c2cnc3c(Sc4ccncc4Cl)n[nH]c3n2)CC1	Tyrosine-protein phosphatase non-receptor type 11 (PTPN11, Homo sapiens, UniProt Q06124)	enzyme activity	inhibitor	–	–	IC50	> 100 µM
Nc1ncnc2c1ncn2[C@@H]1O[C@H](CO)[C@@H](O)[C@H]1O	Organic anion transporter 3	transporter uptake	inhibitor	radiometric	oocytes	IC50	930 µM
CCCC(=O)NCCCN1CCc2c([nH]c3ccc(Cl)cc23)C1	Sodium-dependent serotonin transporter (SLC6A4, Homo sapiens, UniProt P31645)	transporter uptake	inhibitor	–	–	IC50	96.2 µM
O=c1cc(-c2ccc(O)cc2)oc2c([C@@H]3OC[C@H](O)[C@H](O)[C@H]3O)c(O)c([C@@H]3O[C@H](CO)[C@@H](O)[C@H](O)[C@H]3O)c(O)c12	Calcium/calmodulin-dependent protein kinase type II subunit delta (CAMK2D, Homo sapiens, UniProt Q13557)	binding	–	SPR	–	Kd	140 µM
Cn1c(=O)c2c(ncn2C)n(C)c1=O	Organic anion transporter 3	transporter uptake	inhibitor	radiometric	oocytes	IC50	7.5 µM
COc1ccc(-c2csc(=NN=Cc3c(C)ccc(C(C)C)c3O)n2-c2ccccc2Cl)cc1	PTGS1	enzyme activity	inhibitor	absorbance	–	IC50	9.87 µM
COc1cc(C(=O)OCCCN2CCCN(CCCOC(=O)c3cc(OC)c(OC)c(OC)c3)CC2)cc(OC)c1OC	Equilibrative nucleoside transporter 2 (Homo sapiens, UniProt Q14542)	transporter uptake	inhibitor	radiometric	oocytes	IC50	256 µM
